The source of these data is ChEMBL document CHEMBL4406830, “Galloyl esters of trans-stilbenes are inhibitors of FASN with anticancer activity on non-small cell lung cancer cells” (Eur J Med Chem, 2019).

Each structure is given as a SMILES string. Active and inactive are the calls of the source. The calls are words filed in the database; no cut-off is given here.

Test [1] concerns PC-9. Put plainly: Antiproliferative activity against human PC9 cells harboring FASN expression and EGFR delE746-A750 mutant assessed as cell viability at 100 uM after 72 hrs in presence of exogenous lipid concentrate by MTS assay. The class given is functional, cell-based. An outline of the steps: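 PC-9 cells seeded at 3 × 10^3 cells/100 µL in RPMI 1640 and left to attach overnight. Compound added as for the viability assay, with DMSO at 0.1% v/v. After 6 h at 37 °C and 5% CO2, chemically defined lipid concentrate was added to 2% v/v final. Incubation then continued 72 h. Viability was read by MTS absorbance at 490 nm against untreated cells, in triplicate.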
Background: Tetrazolium assays rely on reduction of a dye to a coloured formazan, in cell work by metabolically active cells.

In test [2] the test system is PC-9. As to the kind of experiment: Antiproliferative activity against human PC9 cells harboring FASN expression and EGFR delE746-A750 mutant assessed as reduction in cell viability after 72 hrs by MTS assay. The class given is functional, cell-based. The note with it: PC-9, 72 h. An outline of the steps: (§1)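 ATCC-sourced cells. H1299, H1650, H1703 and PC-9 were grown in RPMI 1640 with 10% FBS. A549 was grown in high-glucose DMEM with 10% FBS and 1 mM pyruvate. SAEC was grown in BEGM. Cells were seeded at 3 × 10^3 per well (H1650 3.5 × 10^3) and left to attach overnight. Serial dilutions from DMSO stocks were added, 0.1% DMSO final, for 72 h at 37 °C, 5% CO2. Medium was replaced, MTS added, and A490 read after 2 h. IC50 was taken from % viability versus log concentration, 3 experiments.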

The target in test [3] is Fatty acid synthase (Homo sapiens) (UniProt P49327). As to the kind of experiment: Inhibition of FASN in human PC9 cells harboring FASN expression and EGFR delE746-A750 mutant assessed as disruption of AKT/FASN positive feedback loop by measuring decrease in FASN expression at 100 uM after 48 hrs by Western immunoblot based densitometric assay relative to control. The class given is cell-based. A digest of the protocol:
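PC-9 or H1703 cells were seeded at 8 × 10^5 per 100 mm dish and treated for 48 h at 1 or 5 µM (or 5, 50 and 100 µM). RIPA lysates were BCA-quantified and run on 8% SDS-PAGE, then transferred to PVDF. Blots were probed for FASN, AKT, phospho-AKT S473 and GAPDH and detected by ECL. Bands were quantified by densitometry and normalised to vehicle control.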

For test [4] the target is unchanged. As to the kind of experiment: Inhibition of full length human FASN transfected in HeLa cell lysates at 10 uM using acetyl Co-A/malonyl Co-A as substrate preincubated with enzyme for 2 hrs followed by substrate addition measured after 10 mins in presence of NADPH by microplate reader analysis. The class given is subcellular. Conditions: Lysate. A digest of the protocol:
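Human FASN was made by in vitro translation from a FASN plasmid. Lysate was diluted 3:7 in 100 mM potassium phosphate, pH 6.5, 1 mM EDTA. It was preincubated with compound (10 µM final) for 2 h at 37 °C. Buffer containing acetyl-CoA (55 µM) and NADPH (330 µM) was added, then the reaction was started with malonyl-CoA (500 µM stock). A340 was read at 0 and 10 min; triplicates.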

The target is the same in test [5]. As to the kind of experiment: Inhibition of FASN in human PC9 cells harboring FASN expression and EGFR delE746-A750 mutant assessed as disruption of AKT/FASN positive feedback loop by measuring ratio of phosphoAKT/AKT expression at 100 uM after 48 hrs in presence of exogenous lipid concentrate by Western immunoblot based densitometric assay relative to control. Type of test: cell-based. An outline of the steps:
(§2)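 PC-9 cells were seeded at 8 × 10^5 per 100 mm dish and treated 48 h with compound, with or without chemically defined lipid concentrate (vehicle control included). RIPA lysates with protease inhibitors were BCA-quantified and run on 8% SDS-PAGE, then PVDF. Blots were probed for phospho-AKT Ser473 and total AKT (each 1:1,000, TBS-T/milk block). ECL detection; pAKT/AKT densitometry normalised to untreated control.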

The test system of the next test is NCI-H1299. As to the kind of experiment: Antiproliferative activity against human NCI-H1299 cells expressing FASN assessed as reduction in cell viability after 72 hrs by MTS assay. Conditions: NCI-H1299, 72 h. Type of test: functional, cell-based. An outline of the steps:
as §1

A short description of test [6]: Selectivity index, ratio of IC50 for human SAE cells lacking FASN expression to IC50 for human NCI-H1650 cells expressing FASN. A digest of the protocol: (§3)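 Index is the SAEC IC50 divided by the IC50 in the FASN-expressing NSCLC line. IC50s came from MTS viability after 72 h exposure at 37 °C, 5% CO2, DMSO 0.1% v/v. Absorbance was read at 490 nm after 2 h. The fit was % viability against log concentration, with 4 technical repeats and 3 independent experiments. NSCLC lines were grown in RPMI/10% FBS; SAEC in BEGM.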

The next test concerns NCI-H1650. Put plainly: Antiproliferative activity against human NCI-H1650 cells expressing FASN assessed as reduction in cell viability after 72 hrs by MTS assay. Type of test: functional, cell-based. The note with it: NCI-H1650, 72 h. An outline of the steps: as §1
Test [7] can be described thus: Selectivity index, ratio of IC50 for human SAE cells lacking FASN expression to IC50 for human PC9 cells harboring FASN expression and EGFR delE746-A750 mutant. A digest of the protocol:
as §3

Test [8] deals with Fatty acid synthase (Homo sapiens) (UniProt P49327). As to the kind of experiment: Inhibition of FASN in human PC9 cells harboring FASN expression and EGFR delE746-A750 mutant assessed as disruption of AKT/FASN positive feedback loop by measuring decrease in ratio of phosphoAKT/AKT expression at 100 uM after 48 hrs by Western immunoblot based densitometric assay relative to control. The class given is cell-based. A digest of the protocol: as §2
Chain of Fatty acid synthase (Homo sapiens) (P49327 whole entry, looked up): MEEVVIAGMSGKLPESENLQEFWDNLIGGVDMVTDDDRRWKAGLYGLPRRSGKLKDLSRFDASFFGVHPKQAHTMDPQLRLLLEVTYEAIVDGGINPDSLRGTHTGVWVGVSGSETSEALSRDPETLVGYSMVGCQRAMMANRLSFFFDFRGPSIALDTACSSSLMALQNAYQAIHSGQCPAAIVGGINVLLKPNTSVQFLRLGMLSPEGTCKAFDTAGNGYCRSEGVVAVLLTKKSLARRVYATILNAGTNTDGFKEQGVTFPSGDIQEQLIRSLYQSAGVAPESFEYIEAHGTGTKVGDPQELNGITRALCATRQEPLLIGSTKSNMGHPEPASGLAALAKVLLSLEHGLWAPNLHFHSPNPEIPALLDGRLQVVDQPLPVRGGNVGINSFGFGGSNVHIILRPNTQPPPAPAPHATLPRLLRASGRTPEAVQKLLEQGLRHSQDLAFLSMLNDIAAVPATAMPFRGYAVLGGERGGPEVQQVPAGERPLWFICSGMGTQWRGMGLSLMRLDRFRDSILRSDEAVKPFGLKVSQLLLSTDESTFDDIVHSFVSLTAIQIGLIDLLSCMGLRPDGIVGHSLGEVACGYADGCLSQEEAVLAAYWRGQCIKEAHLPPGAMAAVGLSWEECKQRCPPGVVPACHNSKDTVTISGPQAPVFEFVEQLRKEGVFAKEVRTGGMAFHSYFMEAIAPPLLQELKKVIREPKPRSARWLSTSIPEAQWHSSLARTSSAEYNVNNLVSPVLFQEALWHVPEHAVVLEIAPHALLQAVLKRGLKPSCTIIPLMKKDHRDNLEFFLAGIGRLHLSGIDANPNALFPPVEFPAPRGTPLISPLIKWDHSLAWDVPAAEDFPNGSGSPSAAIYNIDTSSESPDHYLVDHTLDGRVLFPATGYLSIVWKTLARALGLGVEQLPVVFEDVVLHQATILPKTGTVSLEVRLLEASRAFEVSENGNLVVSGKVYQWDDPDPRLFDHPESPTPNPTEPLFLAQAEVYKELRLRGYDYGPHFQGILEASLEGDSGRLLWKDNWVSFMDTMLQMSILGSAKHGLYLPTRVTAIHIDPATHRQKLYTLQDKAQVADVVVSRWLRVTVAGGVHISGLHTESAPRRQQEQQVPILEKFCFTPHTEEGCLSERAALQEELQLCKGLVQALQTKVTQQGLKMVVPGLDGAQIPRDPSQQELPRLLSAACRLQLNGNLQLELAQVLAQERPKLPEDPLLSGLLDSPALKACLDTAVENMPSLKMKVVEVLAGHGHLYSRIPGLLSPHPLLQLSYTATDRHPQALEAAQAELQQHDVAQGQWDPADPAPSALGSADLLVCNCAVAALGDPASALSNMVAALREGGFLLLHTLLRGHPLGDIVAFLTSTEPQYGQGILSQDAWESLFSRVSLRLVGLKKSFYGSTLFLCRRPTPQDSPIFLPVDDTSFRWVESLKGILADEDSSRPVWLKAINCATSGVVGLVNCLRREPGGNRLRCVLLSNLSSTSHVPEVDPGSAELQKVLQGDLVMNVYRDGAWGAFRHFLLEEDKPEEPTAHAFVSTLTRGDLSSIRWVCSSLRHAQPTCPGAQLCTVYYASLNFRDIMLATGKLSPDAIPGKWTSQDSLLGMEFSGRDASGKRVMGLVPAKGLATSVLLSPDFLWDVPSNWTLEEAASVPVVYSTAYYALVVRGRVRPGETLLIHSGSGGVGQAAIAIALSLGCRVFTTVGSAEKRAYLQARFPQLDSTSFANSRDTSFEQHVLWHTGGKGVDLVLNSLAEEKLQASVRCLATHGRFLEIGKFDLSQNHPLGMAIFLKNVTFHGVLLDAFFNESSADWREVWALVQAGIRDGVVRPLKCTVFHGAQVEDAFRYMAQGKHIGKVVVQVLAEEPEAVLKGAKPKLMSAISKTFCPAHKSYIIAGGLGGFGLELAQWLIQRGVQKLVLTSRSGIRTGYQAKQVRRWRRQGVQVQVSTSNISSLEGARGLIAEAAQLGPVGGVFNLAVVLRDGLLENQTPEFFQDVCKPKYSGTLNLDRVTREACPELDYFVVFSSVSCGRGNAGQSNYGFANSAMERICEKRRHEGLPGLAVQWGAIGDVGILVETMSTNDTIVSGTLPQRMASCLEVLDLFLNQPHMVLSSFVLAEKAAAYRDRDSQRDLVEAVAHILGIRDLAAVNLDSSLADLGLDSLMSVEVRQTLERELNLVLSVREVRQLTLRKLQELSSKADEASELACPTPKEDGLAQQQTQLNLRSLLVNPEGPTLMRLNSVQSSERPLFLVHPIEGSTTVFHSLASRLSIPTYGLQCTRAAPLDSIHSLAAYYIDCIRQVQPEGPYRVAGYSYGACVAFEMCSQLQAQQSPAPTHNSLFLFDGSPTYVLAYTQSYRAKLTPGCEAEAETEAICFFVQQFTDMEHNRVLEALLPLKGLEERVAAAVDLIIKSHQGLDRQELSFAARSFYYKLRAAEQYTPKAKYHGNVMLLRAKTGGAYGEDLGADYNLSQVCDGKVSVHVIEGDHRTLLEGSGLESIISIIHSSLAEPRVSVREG
Background: A western blot detects proteins with antibodies after separation by electrophoresis.

Test [9] is described as follows: Cytotoxicity against human SAE cells lacking FASN expression assessed as reduction in cell viability after 72 hrs by MTS assay. Type of test: cell-based. A digest of the protocol: as §1
In another test the test system is A549. Put plainly: Antiproliferative activity against human A549 cells expressing FASN assessed as reduction in cell viability after 72 hrs by MTS assay. The class given is functional, cell-based. The note with it: A549, 72 h. A digest of the protocol: as §1
Test [10] is described as follows: Selectivity index, ratio of IC50 for human SAE cells lacking FASN expression to IC50 for human A549 cells expressing FASN. A digest of the protocol:
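The ratio IC50(SAEC)/IC50(NSCLC line) was calculated from 72 h MTS viability IC50 values.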

The subject of test [11] is PC-9. As to the kind of experiment: Induction of apoptosis in human PC9 cells harboring FASN expression and EGFR delE746-A750 mutant at 100 uM after 72 hrs by Annexin-V FITC/PI staining-based flow cytometry. The class given is functional, cell-based. A digest of the protocol:
(§4)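 H1703 or PC-9 cells seeded at 1.5 × 10^5 cells/2 mL in 6-well plates and left to attach overnight. Treated at 100 µM, with a 0.1% DMSO vehicle control, at 37 °C and 5% CO2. Exposure is given as 72 h in the results and 48 h in the methods. Cells were harvested, rinsed in ice-cold PBS, stained with Annexin V-FITC/PI in binding buffer and read by flow cytometry. Early apoptosis was Annexin V+ only; late apoptosis was double positive. Triplicates.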
Background: Flow cytometry measures light scatter and fluorescence of single cells or particles in a stream.

Test [12] deals with NCI-H1703. Put plainly: Antiproliferative activity against human NCI-H1703 cells expressing FASN assessed as reduction in cell viability after 72 hrs by MTS assay. Type of test: functional, cell-based. The note with it: NCI-H1703, 72 h. An outline of the steps: as §1
Test [13] is described as follows: Selectivity index, ratio of IC50 for human SAE cells lacking FASN expression to IC50 for human NCI-H1299 cells expressing FASN expression. An outline of the steps: as §3
Test [14] deals with Fatty acid synthase (Homo sapiens) (UniProt P49327). Put plainly: Inhibition of full length human FASN transfected in HeLa cell lysates at 150 uM using acetyl Co-A/malonyl Co-A as substrate preincubated with enzyme for 2 hrs followed by substrate addition measured after 10 mins in presence of NADPH by microplate reader analysis. Type of test: subcellular. Conditions: Lysate. An outline of the steps: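 Human FASN was made by coupled in vitro translation of a FASN plasmid; the legend calls this HeLa cell lysate. Lysate was diluted 3:7 in 100 mM potassium phosphate pH 6.5 with 1 mM EDTA, then preincubated with compound for 2 h at 37 °C. Buffer containing acetyl-CoA (55 µM) and NADPH (330 µM) was added, and the reaction started with malonyl-CoA solution (500 µM). A340 was read at 0 and 10 min, and inhibition taken against untreated lysate. Triplicates.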

For test [15], the system named is NCI-H1703. As to the kind of experiment: Induction of apoptosis in human NCI-H1703 cells expressing FASN assessed as increase in late apoptotic cells at 100 uM after 72 hrs by Annexin-V FITC staining/PI-based flow cytometry. The class given is functional, cell-based. A digest of the protocol:
as §4

The nature of test [16]: Selectivity index, ratio of IC50 for human SAE cells lacking FASN expression to IC50 for human NCI-H1703 cells expressing FASN. An outline of the steps: as §3
Test [17] has as its target Fatty acid synthase (Homo sapiens) (UniProt P49327). Put plainly: Inhibition of FASN in human PC9 cells harboring FASN expression and EGFR delE746-A750 mutant assessed as disruption of AKT/FASN positive feedback loop by measuring FASN expression at 100 uM after 48 hrs in presence of exogenous lipid concentrate by Western immunoblot based densitometric assay relative to control. The class given is cell-based. An outline of the steps:
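PC-9 cells were seeded at 8 × 10^5 per 100 mm dish, attached overnight, then treated 48 h with compound plus chemically defined lipid concentrate. Cells were lysed in RIPA with protease inhibitors and protein quantified by BCA. Lysates were run on 8% SDS-PAGE and blotted to PVDF. Blots were probed for FASN (1:2,000, PBS-T/milk block) and GAPDH. ECL detection; FASN/GAPDH densitometry normalised to untreated control.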

As usually defined, the IC50 is the concentration that inhibits the measured activity by half. Consider `O=C(O[C@@H]1Cc2c(O)cc(O)cc2O[C@@H]1c1cc(O)c(O)c(O)c1)c1cc(O)c(O)c(O)c1` [EPIGALOCATECHIN GALLATE], for which the inhibition entry (in the test with PC-9 [1]; in test [4]) was “inactive” each time. For the same compound, the IC50 was 77.4 µM with PC-9 [2]; 20.6 µM in the test with NCI-H1299; 24.8 µM in the test on NCI-H1650; 110 µM in test [9]; 185 µM in the test with A549; 17.1 µM in the test with NCI-H1703 [12]. In addition, the Ratio in test [3] is 0.06; in test [5], 0.67; in test [8], 0.14; in [17], 0.89. For the same compound, the “Ratio IC50” value turned out to be 4.4 in test [6]; 1.4 in test [7]; 0.6 in test [10]; 5.3 in test [13]; 6.4 in test [16]. Further, the result in the test with PC-9 [11] and in the test with NCI-H1703 [15] was Active. Moreover, the inhibition result in test [14] was “Active”.
